Tm and folding enthalpy data for 38 sequences are collected here from the array DNA melting data of Ke et al. (doi:10.1101/2024.01.08.574731).

Data set [1] can be described thus: melting temperature; fluorescence melt of hairpins on a sequencing array, two-state fit, raised by 9.35 °C to match UV melts. The note with it: sodium 0.088 M. In short, it runs like this: (§1)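 Melting temperature and folding enthalpy were derived from bootstrapped two-state fits. The fitted temperatures were raised by 9.35 °C to agree with UV melts, and four replicates were combined by inverse variance. The underlying data were Cy3 fluorescence images of library hairpins, with annealed Cy3 and quencher oligos, on a sequenced MiSeq flow cell in 50 mM Na-HEPES pH 8.0, 25 mM NaCl, taken in 2.5 °C steps up to 60 °C, normalised to pre-quench Cy3 and to control constructs.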

Data set [2] can be described thus: folding enthalpy; higher = less favourable; fluorescence melt of hairpins on a sequencing array, two-state fit. The conditions noted are these: sodium 0.088 M. In short, it runs like this: as §1

Regarding GATCGACGTATCGATC ((((((....)))))), the Tm in data set [1] turned out to be 51.2 °C. Also, in data set [2], the folding enthalpy was -56.4 kcal/mol.

GATCGACTAGTCGATC ((((((....)))))): the Tm in data set [1] was determined as 63.7 °C. The folding enthalpy in data set [2] is -45.6 kcal/mol.

For GATCGACTATTCGATC ((((((....)))))), in data set [1], the Tm stood at 50.5 °C. Further, the folding enthalpy in data set [2] was -38.4 kcal/mol.

For GATCGACTTATCGATC ((((((....)))))), the Tm in data set [1] worked out at 51 °C. Besides, the folding enthalpy in data set [2] is -44.6 kcal/mol.

As to GATCGACTTGTCGATC ((((((....)))))), the Tm in data set [1] came out at 68.3 °C. Also, the folding enthalpy in data set [2] was -43.2 kcal/mol.

With GATCGAGACATCGATC ((((((....)))))), the Tm in data set [1] turned out to be 58.8 °C. Further, in data set [2], the folding enthalpy is -38.9 kcal/mol.

Consider GATCGAGACCTCGATC ((((((....)))))), for which the Tm in data set [1] is 56.7 °C. For the same sequence, in data set [2], the folding enthalpy is -44.3 kcal/mol.

In the case of GATCGAGACGTCGATC ((((((....)))))), in data set [1], the Tm is 57.2 °C. For the same sequence, the folding enthalpy in data set [2] was -37.3 kcal/mol.

With GATCGAGAGTCGATC ((((((...)))))), the Tm in data set [1] was 49.4 °C. Besides, the folding enthalpy in data set [2] was -29.7 kcal/mol.

As for GATCGAGATCTCGATC ((((((....)))))), the Tm in data set [1] worked out at 55.7 °C. The folding enthalpy in data set [2] is -50.6 kcal/mol.

On to GATCGAGCAATCGATC ((((((....)))))), for which the Tm in data set [1] was found to be 57.7 °C. Also, the folding enthalpy in data set [2] was -39.7 kcal/mol.

As to GATCGAGCTATCGATC ((((((....)))))), the Tm in data set [1] was determined as 58.4 °C. In addition, the folding enthalpy in data set [2] was -43.4 kcal/mol.

For the sequence GATCGAGGAAACTCGATC (((((((....))))))), in data set [1], the Tm worked out at 62.7 °C. In data set [2], the folding enthalpy is -44.5 kcal/mol.

For the sequence GATCGAGGAAACTCGGTC ((.((((....)))).)), the Tm in data set [1] was found to be 50.5 °C. Further, in data set [2], the folding enthalpy was -30.4 kcal/mol.

As for GATCGAGGAATCGATC ((((((....)))))), the Tm in data set [1] was determined as 55.9 °C. Besides, the folding enthalpy in data set [2] is -33.2 kcal/mol.

With GATCGAGGGGTCGATC ((((((....)))))), the Tm in data set [1] was 45.6 °C. For the same sequence, in data set [2], the folding enthalpy was -4.35 kcal/mol.

With GATCGAGGGTCGATC ((((((...)))))), the Tm in data set [1] is 51 °C. The folding enthalpy in data set [2] is -32.3 kcal/mol.

On to GATCGAGTACTCGATC ((((((....)))))), for which the Tm in data set [1] was found to be 58.8 °C. Moreover, the folding enthalpy in data set [2] is -43.4 kcal/mol.

In the case of GATCGAGTATTCGATC ((((((....)))))), the Tm in data set [1] worked out at 59.2 °C. In addition, the folding enthalpy in data set [2] is -40 kcal/mol.

Take GATCGAGTCTCGATC ((((((...)))))): the Tm in data set [1] is 53.2 °C. Also, the folding enthalpy in data set [2] is -39.2 kcal/mol.

GATCGAGTGGTCGATC ((((((....)))))): the Tm in data set [1] amounted to 53.9 °C. For the same sequence, in data set [2], the folding enthalpy is -8.38 kcal/mol.

For the sequence GATCGAGTTCTCGATC ((((((....)))))), in data set [1], the Tm was determined as 55.9 °C. Besides, the folding enthalpy in data set [2] was -39.6 kcal/mol.

Consider GATCGAGTTTTCGATC ((((((....)))))), for which, in data set [1], the Tm was 54.2 °C. Also, the folding enthalpy in data set [2] is -41.8 kcal/mol.

On to GATCGATAAGTCGATC ((((((....)))))), for which the Tm in data set [1] was 52.5 °C. The folding enthalpy in data set [2] was -44 kcal/mol.

Consider GATCGATATGTCGATC ((((((....)))))), for which the Tm in data set [1] amounted to 55 °C. Further, in data set [2], the folding enthalpy is -41.9 kcal/mol.

Consider GATCGATATTTCGATC ((((((....)))))), for which the Tm in data set [1] was determined as 53.1 °C. Also, the folding enthalpy in data set [2] was -44.3 kcal/mol.

Consider GATCGATCGTCGATC ((((((...)))))), for which the Tm in data set [1] came to 51.7 °C. For the same sequence, the folding enthalpy in data set [2] was -28.7 kcal/mol.

Regarding GATCGATCGTTCGATC ((((((....)))))), in data set [1], the Tm was determined as 53.5 °C. Further, the folding enthalpy in data set [2] was -36 kcal/mol.

Take GATCGATGTTCGATC ((((((...)))))): the Tm in data set [1] came to 51 °C. Besides, in data set [2], the folding enthalpy is -29.4 kcal/mol.

Consider GATCGATTATCGATC ((((((...)))))), for which the Tm in data set [1] was 52.7 °C. Also, the folding enthalpy in data set [2] was -38.5 kcal/mol.

Regarding GATCGATTGCTCGATC ((((((....)))))), the Tm in data set [1] came out at 51.2 °C. The folding enthalpy in data set [2] is -31.9 kcal/mol.

GATCGATTGTCGATC ((((((...)))))): in data set [1], the Tm amounted to 51.3 °C. The folding enthalpy in data set [2] was -35.5 kcal/mol.

Regarding GATCGATTTATCGATC ((((((....)))))), in data set [1], the Tm was 59.7 °C. Moreover, the folding enthalpy in data set [2] was -44.8 kcal/mol.

Regarding GATCGCAACTGCGATC ((((((....)))))), in data set [1], the Tm came out at 69.2 °C. The folding enthalpy in data set [2] was -33.8 kcal/mol.

Take GATCGCAAGAGCGATC ((((((....)))))): in data set [1], the Tm amounted to 67.8 °C. In data set [2], the folding enthalpy was -34 kcal/mol.

As for GATCGCACCGGCGATC ((((((....)))))), in data set [1], the Tm came out at 68.3 °C. The folding enthalpy in data set [2] was -33.7 kcal/mol.

Turning to GATCGCACTTGCGATC ((((((....)))))), the Tm in data set [1] was found to be 69.1 °C. In addition, the folding enthalpy in data set [2] was -32.3 kcal/mol.

For GATCGCAGTCGCGATC ((((((....)))))), the Tm in data set [1] was found to be 68.5 °C. Further, the folding enthalpy in data set [2] is -34.5 kcal/mol.
